Several values for one entry are separate records, joined by “and”; a condition that tells them apart may be missing. Equal values may be shown once.
How the values were obtained:
[1] = Average half life period was determined; assay type: ADME
[2] = First order rate constant for Alkylation reaction by the compound (17 mM) at temperature 37 degrees C with 1 M lutidine at pH 7.4 in the presence of 10 mol equiv of sodium thiosulfate; assay type: functional
In short: (§1)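 Run by 31P NMR in 1 M lutidine (D2O), "pH" 7.4 (corrected meter reading), 37 °C, with 10 mol equiv sodium thiosulfate as trapping agent. Overlapping A, B and C resonances were resolved by least-squares fitting to three Lorentzians or by Lorentz–Gauss resolution enhancement. This gave concentration–time estimates, from which k1 and k2 were derived.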

[3] = Second order rate constant for Alkylation reaction by the compound (11 mM) at temperature 20 degrees C with 1 M lutidine at pH 7.4 in the presence of 63 mol equiv of 2-mercaptoethanol; assay type: functional
In short: (§2)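 Decomposition followed over time by 31P NMR in 1 M lutidine buffer made with D2O, "pH" 7.4 (meter reading plus 0.4 unit for the deuterium isotope effect), with 2-mercaptoethanol as trapping agent. Concentrations of species A, B and C were tracked against time, and k1 (first alkylation) and k2 (second alkylation) were derived from them.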

[4] = First order rate constant for Alkylation reaction by the compound (17 mM) at temperature 47 degrees C with 1 M lutidine at pH 7.4 in the presence of 10 mol equiv of 2-mercaptoethanol; assay type: functional; in short: as §2
[5] = First order rate constant for Alkylation reaction by the compound (11 mM) at temperature 20 degrees C with 1 M lutidine at pH 7.4 in the presence of 63 mol equiv of 2-mercaptoethanol; assay type: functional; in short: as §2
[6] = Second order rate constant for Alkylation reaction by the compound (17 mM) at temperature 37 degrees C with 1 M lutidine at pH 7.4 in the presence of 10 mol equiv of sodium thiosulfate; assay type: functional; in short: as §1
[7] = Second order rate constant for Alkylation reaction by the compound (17 mM) at temperature 27 degrees C with 1 M lutidine at pH 7.4 in the presence of 10 mol equiv of 2-mercaptoethanol; assay type: functional; in short: as §2
[8] = Half life period for first alkylation reaction was determined; assay type: ADME
In short: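 Half-life derived from the k1 value (first alkylation, i.e. mustard disappearance), measured by 31P NMR in 1 M lutidine, "pH" 7.4, 37 °C, with trapping agent.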

[9] = Pka value at 20 degrees C
In short: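 31P NMR chemical shift recorded in unbuffered water as a function of solution pH at 20 °C. The shift versus pH data were fitted to the Henderson–Hasselbalch equation to give the pKa.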

[10] = First order rate constant for Alkylation reaction by the compound (17 mM) at temperature 37 degrees C with 1 M lutidine at pH 7.4 in the presence of 10 mol equiv of 2-mercaptoethanol; assay type: functional; in short: as §2
[11] = First order rate constant for Alkylation reaction by the compound (17 mM) at temperature 27 degrees C with 1 M lutidine at pH 7.4 in the presence of 10 mol equiv of 2-mercaptoethanol; assay type: functional; in short: as §2
[12] = Second order rate constant for Alkylation reaction by the compound (17 mM) at temperature 37 degrees C with 1 M lutidine at pH 7.4 in the presence of 10 mol equiv of 2-mercaptoethanol; assay type: functional; in short: as §2
[13] = Second order rate constant for Alkylation reaction by the compound (17 mM) at temperature 47 degrees C with 1 M lutidine at pH 7.4 in the presence of 10 mol equiv of 2-mercaptoethanol; assay type: functional; in short: as §2
[14] = First order rate constant for Alkylation reaction by the compound (17 mM) at temperature 20 degrees C with 1 M lutidine at […] in the presence of 10 mol equiv of 2-mercaptoethanol; assay type: functional
[15] = Half life period was determined; assay type: ADME; settings: rat

Molecule OC1CCOP(NCCCl)N1CCCl (trans isomer) has a half-life [1] of 1.03 h.

In the case of O=P(O)(NCCCl)NCCCl [PALIFOSFAMIDE], the K1 [2] is reported as 8.29 10e-3 min-1, the K2 [3] is reported as 0.63 10e-3 min-1 and the K1 [4] is reported as 34.3 10e-3 min-1. The K1 [5] was 1.07 10e-3 min-1, the K2 [6] was 4.29 10e-3 min-1 and the K2 [7] was 1.14 10e-3 min-1. For the same molecule, the T1/2 [8] was 1.28 h and 2.85 h, the Pka [9] was 4.28 and the K1 [10] was 9.03 10e-3 min-1. For the same molecule, the K1 [11] was 2.36 10e-3 min-1, the K2 [12] was 4.05 10e-3 min-1 and the K2 [13] was 20 10e-3 min-1. The K1 [14] was 1.2 10e-3 min-1.

In the case of O=P1(NCCCl)OCCC(O)N1CCCl (stereo unspecified) [ALDOIFOSFAMIDE], the half-life [1] is reported as 0.733 h and the half-life [15] is reported as 1 h.

— ChEMBL document CHEMBL1124552 (J Med Chem, 1989)
